Reference: ChEMBL document CHEMBL5137109, “Tunable Cysteine-Targeting Electrophilic Heteroaromatic Warheads Induce Ferroptosis” (J Med Chem, 2022)
Active and inactive are the calls of the source. The rule behind the calls is not given here.

Assays:
[1] = Selectivity ratio of IC50 for human HCT-116 cells to IC50 for human NCI-H522 cells by methylene blue staining based analysis; type: functional
[2] = test system: HCT-116; assay: Cytotoxicity against human HCT-116 cells assessed as reduction in cell viability incubated for 3 days by methylene blue staining based analysis; type: functional; settings: HCT-116, 72 h
[3] = test system: NCI-H522; assay: Cytotoxicity against human NCI-H522 cells assessed as time required to cause 50% irreversible cell death treated with compound followed by washing for every 30 mins for 6 hrs by methylene blue staining based analysis; type: functional
In short: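 NCI-H522 cells, 5*10³/well (n=3), plated overnight, then treated with compound or DMSO. Wells washed immediately after treatment and then at 30-min intervals up to 6 h; last wells not washed. Methylene blue in 50% ethanol fix/stain 30 min RT, dye dissolved in 0.1N HCl, A668. Each point taken as % survival of matching DMSO-treated cells.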

[4] = test system: NCI-H522; assay: Cytotoxicity against human NCI-H522 cells assessed as reduction in cell viability incubated for 3 days by methylene blue staining based analysis; type: functional; settings: NCI-H522, 72 h
[5] = test system: NCI-H522; assay: Induction of lipid peroxidation in human NCI-H522 cells assessed as increase in C11-BODIPY oxidation at 5 uM incubated for 6 hrs by flow cytometry relative to control; type: functional
In short: (§1)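 NCI-H522 cells at ~70% density, plated overnight, treated with compound or DMSO together with C11-BODIPY 581/591 (1 μM) for 3 h or 6 h. Cells then PBS-washed, trypsinised, resuspended in PBS with 2% FBS and read by flow cytometry, preferably 20*10³ cells. Oxidation compared with DMSO treatment.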

[6] = test system: NCI-H522; assay: Induction of lipid peroxidation in human NCI-H522 cells assessed as increase in C11-BODIPY oxidation at 10 uM incubated for 3 hrs by flow cytometry; type: functional, cell-based; in short: as §1
[7] = test system: NCI-H522; assay: Induction of lipid peroxidation in human NCI-H522 cells assessed as increase in C11-BODIPY oxidation at 30 uM incubated for 6 hrs by flow cytometry; type: functional, cell-based
In short: (§2)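 NCI-H522 cells (~70% density) plated in dishes overnight, then treated with compound or DMSO plus C11-BODIPY 581/591 (1 μM) added at treatment. After 3 h or 6 h, cells washed, trypsinized, resuspended in PBS with 2% FBS and analysed by flow cytometry (preferably 20×10³ cells). Oxidation compared with DMSO treatment.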

[8] = target: T1, Thioredoxin reductase 1, cytoplasmic (Homo sapiens) (UniProt Q16881); assay: Binding affinity to TXRD1 in human NCI-H522 cells at 10 uM incubated for 1 hr by Biotin-TAMRA pull down based western blot analysis; type: cell-based
T1 sequence (whole entry): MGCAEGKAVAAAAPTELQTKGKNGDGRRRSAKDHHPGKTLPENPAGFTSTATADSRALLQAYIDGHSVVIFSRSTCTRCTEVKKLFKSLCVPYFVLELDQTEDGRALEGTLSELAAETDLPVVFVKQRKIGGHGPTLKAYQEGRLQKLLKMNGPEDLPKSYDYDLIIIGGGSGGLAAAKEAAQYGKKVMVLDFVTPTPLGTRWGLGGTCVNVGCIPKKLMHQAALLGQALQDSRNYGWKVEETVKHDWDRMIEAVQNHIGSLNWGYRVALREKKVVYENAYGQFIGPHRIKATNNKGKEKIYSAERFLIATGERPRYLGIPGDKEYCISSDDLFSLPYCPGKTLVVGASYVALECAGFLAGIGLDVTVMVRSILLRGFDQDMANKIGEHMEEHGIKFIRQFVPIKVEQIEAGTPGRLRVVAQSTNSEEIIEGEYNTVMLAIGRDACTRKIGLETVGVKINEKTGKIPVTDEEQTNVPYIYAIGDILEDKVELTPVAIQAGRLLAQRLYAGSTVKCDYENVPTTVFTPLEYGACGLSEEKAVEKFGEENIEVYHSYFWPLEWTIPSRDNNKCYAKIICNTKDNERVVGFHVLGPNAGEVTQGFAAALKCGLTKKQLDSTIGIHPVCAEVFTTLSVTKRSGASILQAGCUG
In short: (§3)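 Probe or control given to cells for 1 h at 37 °C, two 10 cm dishes per treatment. Lysates precleared with streptavidin, then clicked to biotin-TAMRA azide (20 min RT plus 10 min 37 °C). Proteins precipitated, captured overnight on streptavidin beads and washed with RIPA/PBS. Bead eluates separated on 12.5% SDS-PAGE and immunoblotted, with milk blocking, primary antibody overnight at 4 °C, HRP secondary and ECL.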

[9] = target: T2, Phospholipid hydroperoxide glutathione peroxidase GPX4 (Homo sapiens) (UniProt P36969); assay: Binding affinity to GPX4 in human NCI-H522 cells at 10 uM incubated for 1 hr by Biotin-TAMRA pull down based western blot analysis; type: cell-based; in short: as §3
T2 sequence (whole entry): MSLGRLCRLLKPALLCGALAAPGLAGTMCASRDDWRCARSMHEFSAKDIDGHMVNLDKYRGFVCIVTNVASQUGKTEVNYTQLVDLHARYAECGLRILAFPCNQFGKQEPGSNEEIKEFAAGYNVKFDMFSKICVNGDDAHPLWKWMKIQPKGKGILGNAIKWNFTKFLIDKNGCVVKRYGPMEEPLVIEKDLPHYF

[10] = target: T3, Glutathione S-transferase omega-1 (Homo sapiens) (UniProt P78417); assay: Binding affinity to GSTO1 in human NCI-H522 cells at 10 uM incubated for 1 hr by Biotin-TAMRA pull down based western blot analysis; type: cell-based; in short: as §3
T3 sequence (whole entry): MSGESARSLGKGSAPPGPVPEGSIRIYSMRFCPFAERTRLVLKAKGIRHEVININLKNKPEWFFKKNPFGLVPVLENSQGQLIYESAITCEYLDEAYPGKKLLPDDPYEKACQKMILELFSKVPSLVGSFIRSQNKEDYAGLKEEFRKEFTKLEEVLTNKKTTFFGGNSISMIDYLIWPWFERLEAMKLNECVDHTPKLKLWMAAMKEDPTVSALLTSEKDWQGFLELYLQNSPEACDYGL

[11] = target: T1, Thioredoxin reductase 1, cytoplasmic (Homo sapiens); assay: Binding affinity to TXRD1 in human NCI-H522 cells at 10 uM incubated for 1 hr by Biotin-TAMRA pull down based mass spectrometry; type: cell-based
In short: (§4)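 Cells ~70% density, five 10 cm dishes per treatment, exposed to alkyne probe or control for 1 h at 37 °C, then lysed (NP-40/Tris). Lysate precleared on streptavidin beads 2 h at 4 °C, then CuAAC with biotin-TAMRA azide, THPTA, CuSO4 and ascorbate for 30 min at RT. Proteins MeOH/CHCl3 precipitated, enriched overnight on streptavidin, checked by in-gel fluorescence. Reduced/alkylated, trypsin-digested, nano LC-MS/MS. Filtered at 1% FDR, ≥2 unique peptides.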

[12] = target: T2, Phospholipid hydroperoxide glutathione peroxidase GPX4 (Homo sapiens); assay: Binding affinity to GPX4 in human NCI-H522 cells at 10 uM incubated for 1 hr by Biotin-TAMRA pull down based mass spectrometry; type: cell-based; in short: as §4
[13] = test system: NCI-H522; assay: Induction of lipid peroxidation in human NCI-H522 cells assessed as increase in C11-BODIPY oxidation at 10 uM incubated for 6 hrs by flow cytometry; type: functional, cell-based; in short: as §2
[14] = target: T3, Glutathione S-transferase omega-1 (Homo sapiens); assay: Binding affinity to GSTO1 in human NCI-H522 cells at 10 uM incubated for 1 hr by Biotin-TAMRA pull down based mass spectrometry; type: cell-based; in short: as §4
[15] = test system: NCI-H522; assay: Cytotoxicity against human NCI-H522 cells assessed as reduction in cell viability incubated for 3 days in presence of ferroptosis inhibitor, liproxstatin-1 by methylene blue staining based analysis; type: functional; settings: NCI-H522, 72 h
In short: (§5)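 NCI-H522 cells seeded at 25×10³/well (n=3), adhered overnight, then exposed to compound with or without liproxstatin-1 (0.25 μM). After 3 days, methylene blue staining with HCl elution and A668. Results given as % relative to DMSO control, mean ± SD, n=3, one-way ANOVA. Fold change is IC50 (with liproxstatin-1)/IC50 (alone).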

[16] = test system: NCI-H522; assay: Induction of lipid peroxidation in human NCI-H522 cells assessed as increase in C11-BODIPY oxidation at 0.5 uM incubated for 3 hrs by flow cytometry; type: functional, cell-based; in short: as §2
[17] = Cytotoxicity against human WI-38 cells assessed as reduction in cell viability incubated for 3 days by methylene blue staining based analysis; type: toxicity
[18] = test system: HT-1080; assay: Cytotoxicity against human HT-1080 cells assessed as reduction in cell viability incubated for 3 days by methylene blue staining based analysis; type: functional; settings: HT-1080, 72 h
[19] = test system: U2OS; assay: Cytotoxicity against human U2OS cells assessed as reduction in cell viability incubated for 3 days by methylene blue staining based analysis; type: functional; settings: 72 h
[20] = test system: HeLa; assay: Cytotoxicity against human HeLa cells assessed as reduction in cell viability incubated for 3 days by methylene blue staining based analysis; type: functional; settings: 72 h
[21] = Cytotoxicity against mouse MEF cells assessed as reduction in cell viability incubated for 3 days by methylene blue staining based analysis; type: toxicity
[22] = test system: MDA-MB-468; assay: Cytotoxicity against human MDA-MB-468 cells assessed as reduction in cell viability incubated for 3 days by methylene blue staining based analysis; type: functional; settings: MDA-MB-468, 72 h
[23] = target: T2, Phospholipid hydroperoxide glutathione peroxidase GPX4 (Homo sapiens); assay: Binding affinity to GPX4 in human NCI-H522 cells assessed as increase in aggregation temperature at 0.5 uM incubated for 1 hr by CETSA analysis; type: cell-based
In short: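 Cells ~80% confluent treated 1 h (vehicle DMSO 0.1% v/v), trypsinized, washed, resuspended in PBS and aliquots heated at temperatures between 43–67 °C for 3 min. Cells then pelleted and lysed in NP-40/Tris buffer. Soluble fraction analysed by SDS-PAGE and western blot, and aggregation temperature compared with DMSO. Mean ± SD, n = 3, t-test.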

[24] = Ratio of IC50 for cytotoxicity against human NCI-H522 cells in presence of ferroptosis inhibitor, liproxstatin-1 to IC50 for cytotoxicity against human NCI-H522 cells; type: functional
In short: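 NCI-H522 cells, 25*10³/well (n=3), plated overnight, treated with compound with or without Liproxstatin-1 (0.25 μM). After 3 days, methylene blue in 50% ethanol fix/stain 30 min RT, dye dissolved in 0.1N HCl, A668. Fold change = IC₅₀ with Liproxstatin-1 / IC₅₀ without.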

[25] = test system: MDA-MB-231; assay: Cytotoxicity against human MDA-MB-231 cells assessed as reduction in cell viability incubated for 3 days by methylene blue staining based analysis; type: functional; settings: MDA-MB-231, 72 h
[26] = test system: NCI-H522; assay: Cytotoxicity against human NCI-H522 cells assessed as reduction in cell survival at 4.5 uM incubated for 3 days in presence of ferroptosis inhibitor, liproxstatin-1 by methylene blue staining based analysis; type: functional; settings: time 3.0 day; in short: as §5

C#Cc1nc2ccccc2s1
Ratio IC50 [1]: 22.8
IC50 [2]: 19.6 µM
IT50 [3]: 1.7 h
IC50 [4]: 0.86 µM
fold change (FC) [5]: >5

C#Cc1nc2ccccc2[se]1
Activity [6]: Active
Ratio IC50 [1]: 11.5
IC50 [2]: 25 µM
IC50 [4]: 2.17 µM

C#Cc1nc(-c2ccccc2)cs1
Ratio IC50 [1]: >7.07
IC50 [2]: > 40 µM
Activity [7]: Active
IC50 [4]: 5.65 µM

C#CCNC(=O)c1csc(C#Cc2ccccc2)n1
Activity [8]: Active
IC50 [2]: > 40 µM
IC50 [4]: > 40 µM

C#CCNC(=O)c1csc(C#C)n1
Activity [9]: Active
Activity [10]: Active
Activity [11]: Active
Activity [12]: Active
Activity [13]: Active
IC50 [2]: 19.2 µM
Activity [14]: Active
IC50 [4]: 2.1 µM

C#Cc1nc(C(=O)N2CCN(C(c3ccc(Cl)cc3)c3ccc(Cl)cc3)CC2)cs1
IC50 [15]: 7.89 µM
Activity [16]: Active
IC50 at 3 days [17]: 0.022 µM
IC50 [18]: 0.019 µM
IC50 [19]: 0.367 µM
IC50 [20]: 0.242 µM
IC50 [2]: > 1 µM
IC50 at 3 days [21]: 0.01 µM
IC50 [22]: 0.084 µM
deltaT [23]: 7 °C
Ratio IC50 [24]: 464.353
IC50 [25]: 0.021 µM
IC50 [4]: 0.017 µM

C=Cc1nc2ccccc2n1C
Ratio IC50 [1]: 4.05
IC50 [2]: 9.5 µM
Activity [26]: Active
IC50 [4]: 2.34 µM
